Reference: ChEMBL document CHEMBL1132387, “N-arylpiperazinone inhibitors of farnesyltransferase: discovery and biological activity” (J Med Chem, 1999)
Several values for one entry are separate records, joined by “and”; a condition that tells them apart may be missing. Identical values can stand only once.

How the values were obtained:
[1] = target: Protein farnesyltransferase (Homo sapiens, UniProt P49354+P49356); experiment: Inhibition of [3H]FPP incorporation into recombinant human K-Ras by Farnesyltransferase; assay type: protein-complex assay
Summary of the method: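 FTase-catalyzed incorporation of [³H]FPP into recombinant human K-Ras protein. IC50 is the compound concentration giving 50% inhibition of that incorporation.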

[2] = system: DLD-1; experiment: Concentration required to inhibit growth of human tumor DLD1 cell line on poly(HEMA) coated microtiter plate; assay type: functional, cell-based
Summary of the method: (§1)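 Anchorage-independent growth assay: cells grown on poly(HEMA)-coated microtiter plates. IC50 is the compound concentration that inhibits 50% of cell growth.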

[3] = system: Rat1; experiment: Inhibition of anchorage-independent growth by 90% in human H-ras-transformed RAT1 cells in soft agar; assay type: functional; details: Rattus norvegicus
Summary of the method: (§2)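 RAT1 cells transformed with human H- or K-ras were suspended in soft agar to measure colony formation. IC90 is the concentration inhibiting anchorage-independent growth by 90% relative to vehicle-treated control. Values are reported as ranges.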

[4] = system: Rat1; experiment: Highest concentration compatible with 80% cell survival in cultured RAT1 cells; assay type: functional; details: Rattus norvegicus
Summary of the method: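 Normal RAT1 cells in culture, with viability read by MTT staining. The value is the highest compound concentration compatible with 80% cell survival.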

[5] = system: Rat1; experiment: Inhibition of anchorage independent growth of H-ras-transformed RAT1 cells on poly(HEMA) coated microtiter plate; assay type: functional, cell-based; details: Rattus norvegicus; summary of the method: as §1
[6] = system: Rat1; experiment: Inhibition of anchorage-independent growth by 90% in human K-ras-transformed RAT1 cells in soft agar; assay type: functional; details: Rattus norvegicus; summary of the method: as §2
[7] = system: Mus musculus; experiment: Tumor growth inhibition against subcutaneously injected H-ras Rat1 cells in female nude mice after continuous infusion of 1.4 mg/kg/day; assay type: functional; details: route subcutaneous
Summary of the method: (§3)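 Female nude mice were injected subcutaneously with H- or K-ras-transformed RAT1 cells. Treatment began 24 h later with vehicle (50% DMSO/water) or compound, n = 8–10, for about 14 days. Dosing was once-daily subcutaneous injection or continuous sc infusion by implanted Alzet osmotic pump. Tumor growth inhibition is relative to vehicle controls.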

[8] = target: Geranylgeranyl transferase type I (Homo sapiens, UniProt P49354+P53609); experiment: Inhibition of [3H]GGPP incorporation into recombinant human RhoA by Geranylgeranyl transferase type I; assay type: protein-complex assay
Summary of the method: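 GGTase I-catalyzed incorporation of [³H]GGPP into recombinant human RhoA protein. IC50 is the concentration giving 50% inhibition.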

[9] = system: Mus musculus; experiment: Tumor growth inhibition against subcutaneously injected H-ras-Rat1 cells in female nude mice after continuous infusion of 14 mg/kg/day; assay type: functional; details: route subcutaneous; summary of the method: as §3
[10] = system: MCF7; experiment: Concentration required to inhibit growth of human tumor MCF-7 cells line on poly(HEMA) coated microtiter plate; assay type: functional, cell-based; summary of the method: as §1
[11] = system: Rat1; experiment: Inhibition of anchorage-independent growth by 90% of human K-ras-transformed RAT1 cells in soft agar; assay type: functional; details: Rattus norvegicus; summary of the method: as §2

With `CCCC[C@H]1CN(C(=O)c2cccc3ccccc23)CCN1Cc1cncn1Cc1ccccc1` the IC50 [1] was 495 nM.
In the case of `CCCC[C@H]1CN(C(=O)c2cccc3ccccc23)CCN1Cc1c[nH]cn1`, the IC50 [1] is reported as 7300 nM.
Work on `C[C@@H]1CN(c2cccc(Cl)c2)C(=O)CN1Cc1cncn1Cc1ccc(C#N)cc1` yielded an IC50 [1] of 80 nM.
In the case of `CCCC[C@H]1CN(c2cccc(Cl)c2)C(=O)CN1Cc1cncn1Cc1ccc(C#N)cc1`, the IC50 [1] is reported as 0.11 nM.
In the case of `CCS(=O)(=O)C[C@@H]1CN(c2cccc(Cl)c2)C(=O)CN1Cc1cncn1Cc1ccc(C#N)cc1`, the IC50 [2] is reported as 1500 nM, the IC90 [3] is reported as 30 nM and the IC20 [4] is reported as over 100000 nM. The IC50 [1] was 0.18 nM, the IC50 [5] was 8 nM and the IC90 [6] was 1000 nM. The Tumor growth inhibition [7] was 73%, the IC50 [8] was over 100000 nM and the Tumor growth inhibition [9] was 100% and 60%. For the same compound, the IC50 [10] was 5 nM.
With `CCCC[C@H]1CN(c2cccc(C)c2C)C(=O)CN1Cc1cncn1Cc1ccc(C#N)cc1` the IC90 [3] was 100 nM, the IC20 [4] was 25000 nM and the IC50 [1] was 0.44 nM. For the same compound, the IC50 [5] was 28 nM, the IC50 [8] was 10000 nM and the IC90 [11] was 2500 nM.
In the case of `CCCC[C@H]1CN(C(=O)c2cccc3ccccc23)CCN1Cc1cncn1Cc1ccc(C#N)cc1`, the IC50 [1] is reported as 21 nM.
`C[C@H]1CN(c2cccc(Cl)c2)C(=O)CN1Cc1cncn1Cc1ccc(C#N)cc1` showed an IC50 [1] of 9 nM.
`CCCC[C@H]1CN(C(=O)c2cccc3ccccc23)CCN1C[C@@H](N)S` was tested, and the IC50 [1] was 1 nM.
